Experiments:
[1] = biological target: Sodium/potassium-transporting ATPase; test: In vitro inhibitory concentration against dog kidney Na+/K+ ATPase; format: protein-complex assay, Canis lupus familiaris
How it was run: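 Na+,K+-ATPase isolated and purified from dog kidney. Inhibition measured as percent hydrolysis of 32P-ATP with versus without compound. […] Single-concentration entries report percent inhibition at the stated concentration. Compounds tested within 1–4 h of dissolution.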

[2] = Percent increase in force of contraction in vitro determined using electrically driven guinea pig left atrium.; format: functional; conditions: Cavia porcellus, Cardiac atrium
How it was run: (§1)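 Isolated guinea pig atria in solution bubbled with 95% O2/5% CO2, field-stimulated by platinum electrodes at 1 Hz (1 ms square pulses, twice threshold voltage). After 60 min equilibration, cumulative concentrations added, each held until maximal response or arrhythmia.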

[3] = In vitro maximum inotropic effect on contractile force of an electrically driven guinea pig left atrium.; format: functional, Cavia porcellus, Cardiac atrium; how it was run: as §1
Cavia porcellus = species: Cavia porcellus; test: Concentration producing 50% of the maximal increase in the force of contraction in isolated guinea pig left atrium; format: functional; conditions: Cardiac atrium; how it was run: as §1
[4] = biological target: Sodium/potassium-transporting ATPase subunit alpha-1 (Canis lupus familiaris, UniProt P50997); test: In vitro inhibitory concentration against dog kidney Na+,K+-ATPase
How it was run: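 Na+,K+-ATPase isolated and purified from dog kidney. Inhibition measured as percent hydrolysis of 32P-ATP with versus without compound. Single-concentration entries report percent inhibition at the stated concentration. Compounds tested within 1–4 h of dissolution.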

SMILES | IC50 [1] [µM] | Emax [2] [%] | Concentration giving maximal inotropic effect [3] [µM] | EC50 (Cavia porcellus) [µM] | IC50 [4] [µM]
CCCO/N=C/C=C/[C@H]1CC[C@]2(O)[C@@H]3CC[C@@H]4C[C@@H](O)CC[C@]4(C)[C@H]3CC[C@]12C | 10 |  |  |  | 
CO/N=C/C=C/[C@H]1CC[C@]2(O)[C@@H]3CC[C@@H]4C[C@@H](O)CC[C@]4(C)[C@H]3CC[C@]12C | 4 |  |  |  | 
CN(C)CCCCO/N=C1\CC[C@]2(O)[C@@H]3CC[C@@H]4C[C@@H](O)CC[C@]4(C)[C@H]3CC[C@]12C | > 100 |  |  |  | 
C[C@]12CC[C@H](O)C[C@H]1CC[C@@H]1[C@@H]2CC[C@]2(C)[C@@H](CNOCCN)CC[C@]12O.Cl.Cl | 1.58 | 135 | 100 | 8 | 
CN(C)CCO/N=C\C=C1/CC[C@]2(O)[C@@H]3CC[C@@H]4C[C@@H](O)CC[C@]4(C)[C@H]3CC[C@]12C | 12.5 |  |  |  | 
CN(C)CCO/N=C/C[C@H]1CC[C@]2(O)[C@@H]3CC[C@@H]4C[C@@H](O)CC[C@]4(C)[C@H]3CC[C@]12C | 0.63 | 73 |  | 1.8 | 
C[C@]12CC[C@H](O)C[C@H]1CC[C@@H]1[C@@H]2CC[C@]2(C)[C@@H](CNOCCCN)CC[C@]12O | 0.4 | 237 |  | 3.9 | 
C[C@]12CC[C@H](O)C[C@H]1CC[C@@H]1[C@@H]2CC[C@]2(C)[C@@H](CC/C=N\OCCN)CC[C@]12O | 0.08 | 70 |  | 1.1 | 
CONC/C=C/[C@H]1CC[C@]2(O)[C@@H]3CC[C@@H]4C[C@@H](O)CC[C@]4(C)[C@H]3CC[C@]12C | 40 |  |  |  | 
C[C@]12CC[C@H](O)C[C@H]1CC[C@@H]1[C@@H]2CC[C@]2(C)[C@@H](/C=N/OCCN)CC[C@]12O | 0.16 | 145 |  | 0.62 | 
CN(C)CCO/N=C/C=C/C=C/[C@H]1CC[C@]2(O)[C@@H]3CC[C@@H]4C[C@@H](O)CC[C@]4(C)[C@H]3CC[C@]12C.O=C(O)C(=O)O |  | 145 | 100 | 20 | 6.3
CC(/C=N/OCCCCN)=C\[C@H]1CC[C@]2(O)[C@@H]3CC[C@@H]4C[C@@H](O)CC[C@]4(C)[C@H]3CC[C@]12C | 1.26 | 106 |  | 4 | 
C[C@]12CC[C@H](O)C[C@H]1CC[C@@H]1[C@@H]2CC[C@]2(C)[C@@H](C=O)CC[C@]12O |  | 79 | 300 | 11 | 25
CN(C)CCONC[C@H]1CC[C@]2(O)[C@@H]3CC[C@@H]4C[C@@H](O)CC[C@]4(C)[C@H]3CC[C@]12C.Cl.Cl | 50 | 18 | 300 |  | 
C[C@]12CC[C@H](O)C[C@H]1CC[C@@H]1[C@@H]2CC[C@]2(C)/C(=N/OCCN)CC[C@]12O | > 100 |  |  |  | 
C[C@]12CC[C@H](O)C[C@H]1CC[C@@H]1[C@@H]2CC[C@]2(C)[C@@H](CCCNOCCN)CC[C@]12O | 1 | 71 |  | 12 | 
CN(C)CCCO/N=C1\CC[C@]2(O)[C@@H]3CC[C@@H]4C[C@@H](O)CC[C@]4(C)[C@H]3CC[C@]12C | > 100 |  |  |  | 
C[C@]12CC[C@H](O)C[C@H]1CC[C@@H]1[C@@H]2CC[C@]2(C)[C@@H](CCCCCCCN)CC[C@]12O |  | 43 | 100 |  | 1.25
CO/N=C/[C@H]1CC[C@]2(O)[C@@H]3CC[C@@H]4C[C@@H](O)CC[C@]4(C)[C@H]3CC[C@]12C | 32 |  |  |  | 
C[C@]12CC[C@H](O)C[C@H]1CC[C@@H]1[C@@H]2CC[C@]2(C)[C@@H](/C=C/C=N/OCCO)CC[C@]12O | 6.3 | 179 | 300 | 39 | 
C[C@]12CC[C@H](O)C[C@H]1CC[C@@H]1[C@@H]2CC[C@]2(C)/C(=C/C=N\OCCN)CC[C@]12O | 2 | 136 | 100 | 18 | 
C[C@]12CC[C@H](O)C[C@H]1CC[C@@H]1[C@@H]2CC[C@]2(C)[C@@H](C3=CC(=O)OC3)CC[C@]12O [DIGITOXIGENIN] |  | 200 | 3 | 0.57 | 

— ChEMBL document CHEMBL1133742, “17beta-O-Aminoalkyloximes of 5beta-androstane-3beta,14beta-diol with digitalis-like activity: synthesis, cardiotonic activity, structure-activity relationships, and molecular modeling of the Na(+),K(+)-ATPase receptor” (J Med Chem, 2000)
